Experimental data as given in ChEMBL document CHEMBL2385015, “Alkaloids and polyketides from Penicillium citrinum, an endophyte isolated from the Moroccan plant Ceratonia siliqua” (J Nat Prod, 2013).
Active and inactive are the calls of the source. The rule behind the calls is not given here.

Tests used:
L5178Y = test: Cytotoxicity against mouse L5178Y cells by MTT assay; format: functional, cell-based
How it was run: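 Growth of L5178Y mouse lymphoma cells measured by MTT (microculture tetrazolium) assay relative to untreated controls. Medium with 0.1% EGMME–DMSO served as negative control and the depsipeptide kahalalide F as positive control.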

Staphylococcus aureus = test: Antibacterial activity against Staphylococcus aureus ATCC 29213 at 64 ug/mL by broth microdilution method; format: functional, organism-based
Escherichia coli = test: Antibacterial activity against Escherichia coli ATCC 25922 at 64 ug/mL by broth microdilution method; format: functional, organism-based
Streptococcus pneumoniae = test: Antibacterial activity against Streptococcus pneumoniae ATCC 49619 at 64 ug/mL by broth microdilution method; format: functional, organism-based

Compound | IC50 (L5178Y) | Activity (Staphylococcus aureus) | Activity (Escherichia coli) | Activity (Streptococcus pneumoniae)
O=C1c2c([nH]c3ccccc3c2=O)C2CCCN12 (centres undefined) | > 10 µM | inactive | inactive | inactive
COc1cc(O)c(C)c2c1[C@@H](c1ccc3n1C(=O)c1c-3[nH]c3ccccc3c1=O)O[C@@H](C)C2 [CITRIQUINOCHROMAN] | 6.1 µM | inactive | inactive | inactive
CC(=O)c1c(CC(=O)O)cc(O)c(C)c1O | > 10 µM | inactive | inactive | inactive
C[C@@H]1C[C@@](C)(O)Cc2ccc(CO)c(/C=C/C=C/C(=O)O)c21 | > 10 µM | inactive | inactive | inactive
COc1cc(O)c(C)c2cc(C)ncc12 | > 10 µM | inactive | inactive | inactive
CC1=C[C@H](O)[C@H]2C[C@@H](CO)C[C@@H](C)[C@@H]2[C@H]1/C=C/C=C/C(=O)O | > 10 µM | inactive | inactive | inactive
